Tests used:
MDA-MB-231 [1] = assay: Antiproliferative activity against triple negative human MDA-MB-231 cells assessed as reduction in cell growth at 10 uM incubated for 48 hrs by MTT assay relative to control; assay type: functional; details: MDA-MB-231, 48 h
Summary of the method: (§1)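 MTT viability: MCF-7 and MDA-MB-231 seeded 1×10^4 cells/well, exposed to DMSO or 0.01-100 μM for 48 h; MTT (5 mg/mL in PBS) added 4 h, formazan dissolved in DMSO, OD 550 nm; quadruplicate wells; IC50 fitted for compounds giving >50% inhibition at 10 µM; at least three independent experiments.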

MCF7 [2] = assay: Antiproliferative activity against ER-positive human MCF7 cells assessed as reduction in cell growth incubated for 48 hrs by MTT assay; assay type: functional, cell-based; details: MCF7, 48 h; summary of the method: as §1
MDA-MB-231 [3] = assay: Antiproliferative activity against triple negative human MDA-MB-231 cells assessed as reduction in cell growth incubated for 48 hrs by MTT assay; assay type: functional, cell-based; details: MDA-MB-231, 48 h; summary of the method: as §1
MCF7 [4] = assay: Antiproliferative activity against ER-positive human MCF7 cells assessed as reduction in cell viability at 10 uM incubated for 48 hrs by MTT assay relative to control; assay type: functional; details: MCF7, 48 h; summary of the method: as §1
MDA-MB-231 [5] = assay: Antitumor activity against triple-negative human MDA-MB-231 cells xenografted in mouse assessed as reduction in tumor growth at 40 mg/kg, ip administered once daily for 7 days; assay type: functional; details: MDA-MB-231, ip, 168 h, read-out: GI
Summary of the method: (§2)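 Female nude mice (6 weeks) given 2.5×10^6 MDA-MB-231 cells in PBS into third mammary fat pad, randomized into four groups; at 200 mm³ tumor volume dosed i.p. daily for 7 days in 50% DMSO/50% PEG vehicle; tumor volume (0.5×L×W²) and body weight measured daily; one-way ANOVA.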

T47D = assay: Antiproliferative activity against ER-positive human T47D cells assessed as reduction in cell growth incubated for 72 hrs by MTT assay; assay type: functional, cell-based
Summary of the method: (§3)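 MTT viability after 72 h exposure at indicated concentrations; cells seeded at 1×10^3 cells/well (T47D, MDA-MB-468, MCF-10A, MCF-7/ADR) in 96-well plates; quadruplicate wells, independently repeated three times; IC50 as mean ± SE of at least three experiments.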

MDA-MB-468 = assay: Antiproliferative activity against triple negative human MDA-MB-468 cells assessed as reduction in cell growth incubated for 72 hrs by MTT assay; assay type: functional, cell-based; details: MDA-MB-468, 72 h; summary of the method: as §3
MCF-10A = assay: Antiproliferative activity against human MCF10A cells assessed as reduction in cell growth incubated for 72 hrs by MTT assay; assay type: functional, cell-based; summary of the method: as §3
[6] = Toxicity in mouse xenografted with triple negative human MDA-MB-231 cells assessed as body weight at 40 mg/kg, ip administered once daily for 7 days; assay type: organism-based; details: in vivo, 168 h; summary of the method: as §2
MDA-MB-231 [7] = assay: Potency index, ratio of SMBA1 IC50 to compound IC50 for antiproliferative activity against triple negative human MDA-MB-231 cells assessed as reduction in cell growth incubated for 48 hrs by MTT assay; assay type: functional
MDA-MB-231 [8] = assay: Antitumor activity against triple-negative human MDA-MB-231 cells xenografted in mouse assessed as reduction in tumor growth at 20 mg/kg, ip administered once daily for 7 days; assay type: functional; details: MDA-MB-231, ip, 168 h, read-out: GI; summary of the method: as §2
[9] = Toxicity in mouse xenografted with triple negative human MDA-MB-231 cells assessed as body weight at 20 mg/kg, ip administered once daily for 7 days; assay type: organism-based; details: in vivo, 168 h; summary of the method: as §2
MCF7 [10] = assay: Potency index, ratio of SMBA1 IC50 to compound IC50 for antiproliferative activity against ER-positive human MCF7 cells assessed as reduction in cell growth incubated for 48 hrs by MTT assay; assay type: functional

Compound | inhibition at 10 µM (MDA-MB-231 [1]) | IC50 (MCF7 [2]) | IC50 (MDA-MB-231 [3]) | inhibition at 10 µM (MCF7 [4]) | other results
NCCOc1ccccc1C=C1c2ccccc2-c2ccc(N)cc21 | > 50% | 6.31 µM | 6.03 µM | > 50% | –
COc1ccccc1C=C1c2ccccc2-c2ccc([N+](=O)[O-])cc21 | – | > 10 µM | > 10 µM | – | –
O=[N+]([O-])c1ccc2c(c1)C(=Cc1ccccc1OCCN1CCN(S(=O)(=O)C3CC3)CC1)c1ccccc1-2 | – | – | > 10 µM | – | –
NCCOCCOc1ccccc1C=C1c2ccccc2-c2ccc([N+](=O)[O-])cc21 | > 50% | 6.13 µM | 9.35 µM | > 50% | –
O=[N+]([O-])c1ccc2c(c1)C(=Cc1ccccc1OCCN1CCNCC1)c1ccccc1-2 | > 50% | 4.97 µM | 3.5 µM | > 50% | –
O=[N+]([O-])c1ccc2c(c1)C(=Cc1cccnc1O)c1ccccc1-2 | – | – | > 10 µM | – | –
NCCOc1ccc(C=C2c3ccccc3-c3ccc([N+](=O)[O-])cc32)cc1 | > 50% | 8.47 µM | 6.4 µM | > 50% | –
CN1CCN(c2ncccc2C=C2c3ccccc3-c3ccc([N+](=O)[O-])cc32)CC1 | – | > 10 µM | > 10 µM | – | –
O=[N+]([O-])c1ccc2c(c1)C(=Cc1ccccc1O)c1ccccc1-2 | > 50% | 8.3 µM | 5.6 µM | > 50% | inhibition in vivo at 40 mg/kg (MDA-MB-231 [5]): 51%; IC50 (T47D): 10.4 µM; IC50 (MDA-MB-468): 16.1 µM; IC50 (MCF-10A): 7.58 µM; Activity [6]: Non-Toxic
NCCCCOc1ccccc1C=C1c2ccccc2-c2ccc([N+](=O)[O-])cc21 | > 50% | 5.77 µM | 3.66 µM | > 50% | –
O=[N+]([O-])c1ccc2c(c1)C(=Cc1ccccc1OCCN1CCCCC1)c1ccccc1-2 | > 50% | > 10 µM | 8.64 µM | – | –
NC[C@H](CCl)Oc1ccccc1C=C1c2ccccc2-c2ccc([N+](=O)[O-])cc21 | – | > 10 µM | > 10 µM | – | –
CC(C)[C@H](N)COc1ccccc1C=C1c2ccccc2-c2ccc([N+](=O)[O-])cc21 | > 50% | 4.5 µM | 5.04 µM | > 50% | –
CS(=O)(=O)N1CCN(CCOc2ccccc2C=C2c3ccccc3-c3ccc([N+](=O)[O-])cc32)CC1 | – | – | > 10 µM | – | –
O=[N+]([O-])c1ccc2c(c1)C(=Cc1ccccc1OCCF)c1ccccc1-2 | – | > 10 µM | > 10 µM | – | –
CN(C)CCOc1ccccc1C=C1c2ccccc2-c2ccc([N+](=O)[O-])cc21 | – | > 10 µM | > 10 µM | – | –
Nc1ccccc1C=C1c2ccccc2-c2ccc([N+](=O)[O-])cc21 | – | > 10 µM | > 10 µM | – | –
CC(=O)N1CCN(CCOc2ccccc2C=C2c3ccccc3-c3ccc([N+](=O)[O-])cc32)CC1 | – | > 10 µM | > 10 µM | – | –

Compound | inhibition at 10 µM (MDA-MB-231 [1]) | IC50 (MCF7 [2]) | IC50 (MDA-MB-231 [3]) | inhibition at 10 µM (MCF7 [4]) | other results
NCCOc1cccc(C=C2c3ccccc3-c3ccc([N+](=O)[O-])cc32)c1 | > 50% | 3.77 µM | 4.87 µM | > 50% | –
Nc1ncccc1C=C1c2ccccc2-c2ccc([N+](=O)[O-])cc21 | – | > 10 µM | > 10 µM | – | –
O=[N+]([O-])c1ccc2c(c1)C(=Cc1cccnc1N1CCNCC1)c1ccccc1-2 | > 50% | 5 µM | 4.27 µM | > 50% | –
CC(=O)NCCOc1ccccc1C=C1c2ccccc2-c2ccc([N+](=O)[O-])cc21 | – | > 10 µM | > 10 µM | – | –
COc1ncccc1C=C1c2ccccc2-c2ccc([N+](=O)[O-])cc21 | – | > 10 µM | > 10 µM | – | –
NCCOc1ccccc1C=C1c2ccccc2-c2ccc([N+](=O)[O-])cc21 | > 50% | 3.81 µM | 3.22 µM | > 50% | IC50 (T47D): 9.47 µM; IC50 (MDA-MB-468): 8.73 µM; Ratio IC50 (MDA-MB-231 [7]): 1.7 - 2.2; inhibition in vivo at 20 mg/kg (MDA-MB-231 [8]): 57%; Activity [9]: Non-Toxic; Ratio IC50 (MCF7 [10]): 1.7 - 2.2; IC50 (MCF-10A): 4.37 µM
O=[N+]([O-])c1ccc2c(c1)C(=Cc1ccccc1OCCO)c1ccccc1-2 | – | – | > 10 µM | – | –
CC(C)(C)OC(=O)NCCOc1ccccc1C=C1c2ccccc2-c2ccc([N+](=O)[O-])cc21 | – | > 10 µM | > 10 µM | – | –
NCCCOc1ccccc1C=C1c2ccccc2-c2ccc([N+](=O)[O-])cc21 | > 50% | 5.13 µM | 5.34 µM | > 50% | –
Nc1ccc2c(c1)C(=Cc1ccccc1O)c1ccccc1-2 | – | > 10 µM | > 10 µM | – | –
CN1CCN(CCOc2ccccc2C=C2c3ccccc3-c3ccc([N+](=O)[O-])cc32)CC1 | – | 9.58 µM | > 10 µM | > 50% | –
CN(C)CCNc1ccccc1C=C1c2ccccc2-c2ccc([N+](=O)[O-])cc21 | – | > 10 µM | > 10 µM | – | –
O=[N+]([O-])c1ccc2c(c1)C(=Cc1ccccc1OCCN1CCOCC1)c1ccccc1-2 | – | – | > 10 µM | – | –
O=[N+]([O-])c1ccc2c(c1)C(=Cc1ccccc1OC1CCNCC1)c1ccccc1-2 | > 50% | 5.45 µM | 3.53 µM | > 50% | –
O=[N+]([O-])c1ccc2c(c1)C(=Cc1ccccc1Br)c1ccccc1-2 | – | > 10 µM | > 10 µM | – | –
CNCCOc1ccccc1C=C1c2ccccc2-c2ccc([N+](=O)[O-])cc21 | > 50% | 4.26 µM | 5.48 µM | > 50% | –
CC[C@H](N)COc1ccccc1C=C1c2ccccc2-c2ccc([N+](=O)[O-])cc21 | > 50% | 4.66 µM | 5.08 µM | > 50% | –

From ChEMBL document CHEMBL4364270, “Structure-activity relationship studies on Bax activator SMBA1 for the treatment of ER-positive and triple-negative breast cancer” (Eur J Med Chem, 2019)
